Test results taken from ChEMBL document CHEMBL1129463, “Discovery of 1,5-benzodiazepines with peripheral cholecystokinin (CCK-A) receptor agonist activity (II): Optimization of the C3 amino substituent” (J Med Chem, 1996).
Activity calls are given as the source filed them. The calls are words filed in the database; no cut-off is given here.

How the values were obtained:
Mus musculus [1] = assay: Compound was tested in vivo for its activity in mouse gallbladder emptying assay at dose of 0.1 umol/kg ip; format: functional
Rattus norvegicus [2] = assay: Compound was tested in vivo for its anorectic potency in rats at dose of 0.1 umol/kg ip; format: functional
Mus musculus [3] = assay: Compound was tested in vivo for Percent Maximal response in mouse gallbladder emptying assay at dose of 1 umol/kg po; format: functional
[4] = molecular target: T1, Gastrin/cholecystokinin type B receptor (Homo sapiens, UniProt P32239); assay: Compound was tested in vitro for its ability to displace [125I]Bolton-Hunter CCK-8 from membrane preparation isolated from CHO-KI cells stably transfected with cDNA of human Cholecystokinin type B receptor; format: cell membranes
T1 sequence (P32239 whole entry): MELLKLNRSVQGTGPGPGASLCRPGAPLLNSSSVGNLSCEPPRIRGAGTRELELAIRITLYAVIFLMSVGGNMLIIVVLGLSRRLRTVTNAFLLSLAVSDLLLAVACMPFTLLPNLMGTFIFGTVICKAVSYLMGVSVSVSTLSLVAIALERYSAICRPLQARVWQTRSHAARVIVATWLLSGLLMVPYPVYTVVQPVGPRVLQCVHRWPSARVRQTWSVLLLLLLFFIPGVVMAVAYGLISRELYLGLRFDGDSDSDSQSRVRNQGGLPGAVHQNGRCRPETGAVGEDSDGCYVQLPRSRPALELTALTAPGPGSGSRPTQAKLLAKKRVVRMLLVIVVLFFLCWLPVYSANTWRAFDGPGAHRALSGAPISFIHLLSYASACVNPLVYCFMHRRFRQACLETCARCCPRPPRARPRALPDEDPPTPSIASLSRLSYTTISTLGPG

Cavia porcellus [5] = species on record: Cavia porcellus; assay: Maximum contractile response at 30 uM, normalized to CCK-8 (1 uM); format: functional
Cavia porcellus [6] = species on record: Cavia porcellus; assay: In vitro functional activity on the isolated guinea pig gallbladder; design: concentration or dose not given beside the values
Cavia porcellus [7] = species on record: Cavia porcellus; assay: In-vitro potency on the isolated guinea pig gallbladder; format: functional
[8] = molecular target: T2, Cholecystokinin receptor type A (Homo sapiens, UniProt P32238); assay: Compound was tested in vitro for its ability to displace [125I]Bolton-Hunter CCK-8 from membrane preparation isolated from CHO-KI cells stably transfected with cDNA of human Cholecystokinin type A receptor; format: cell membranes
T2 sequence (P32238 whole entry): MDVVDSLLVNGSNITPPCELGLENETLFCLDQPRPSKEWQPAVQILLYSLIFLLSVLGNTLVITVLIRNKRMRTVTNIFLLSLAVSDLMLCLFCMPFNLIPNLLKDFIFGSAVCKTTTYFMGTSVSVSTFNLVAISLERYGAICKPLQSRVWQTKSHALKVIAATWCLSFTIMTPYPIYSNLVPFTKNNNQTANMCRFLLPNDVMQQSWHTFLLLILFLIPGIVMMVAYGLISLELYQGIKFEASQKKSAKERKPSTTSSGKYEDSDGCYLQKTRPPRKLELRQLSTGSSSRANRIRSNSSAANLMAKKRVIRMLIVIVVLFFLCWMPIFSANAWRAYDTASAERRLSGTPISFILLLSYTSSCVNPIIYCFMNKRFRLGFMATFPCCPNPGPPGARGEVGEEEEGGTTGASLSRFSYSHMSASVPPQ

Mus musculus [9] = assay: Compound was tested in vivo Percent Maximal response activity in mouse gallbladder emptying assay at dose of 1 nmol/kg ip
[10] = molecular target: Cholecystokinin receptor (Homo sapiens) (UniProt P32239+P32238); assay: Selectivity ratio of inhibition of CCK-A vs CCK-B; format: protein assay
Procedure, shortened: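 Displacement of [125I]Bolton-Hunter CCK-8 from membranes of CHO-K1 cells stably transfected with human CCK-A or CCK-B receptor cDNA. pIC50 values were measured for each receptor. The ratio is IC50 CCK-A / IC50 CCK-B.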

Rattus norvegicus [11] = assay: Compound was tested in vivo for its Percent Maximal anorectic potency in rats at dose of 10 umol/kg po; ia = Inactive; format: functional, organism-based
Mus musculus [12] = assay: Compound was tested in vivo for its activity in mouse gallbladder emptying assay at dose of 1 umol/kg po; format: functional
Rattus norvegicus [13] = assay: Compound was tested in vivo for its Percent Maximal anorectic potency in rats at dose of 0.5 umol/kg ip; format: functional
Rattus norvegicus [14] = assay: Compound was tested in vivo for its Percent Maximal anorectic potency in rats at dose of 1 umol/kg po; format: functional
Rattus norvegicus [15] = assay: Compound was tested in vivo for its Percent Maximal anorectic potency in rats at dose of 0.1 umol/kg ip; format: functional
Cavia porcellus [16] = species on record: Cavia porcellus; assay: In vitro Functional activity on the isolated guinea pig gallbladder following incubation at 1 micro M percent contraction normalized to that for CCK-8
Procedure, shortened: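 Contraction is expressed as percent of the CCK-8 (1 μM) response. Non-contracting compounds were tested for antagonism against a CCK-8 curve (10⁻¹¹ to 10⁻⁶ M).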

Rattus norvegicus [17] = assay: Compound was tested in vivo for its anorectic potency in rats at dose of 0.5 umol/kg ip

Row | Compound | ED50 (Mus musculus [1]) [µmol/kg] | ED50 (Rattus norvegicus [2]) [µmol/kg] | Max (Mus musculus [3]) [%] | IC50 [4] [µM] | Max (Cavia porcellus [5]) [%] | Activity (Cavia porcellus [6]) [%] | EC50 (Cavia porcellus [7]) [µM] | IC50 [8] [µM] | Max (Mus musculus [9]) [%] | Selectivity ratio [10] | Max (Rattus norvegicus [11]) | ED50 (Mus musculus [12]) [µmol/kg] | Max (Rattus norvegicus [13]) [%] | Max (Rattus norvegicus [14]) [%] | Max (Rattus norvegicus [15]) [%] | Activity (Cavia porcellus [16]) [%] | ED50 (Rattus norvegicus [17]) [µmol/kg]
1 | CC(C)N(C(=O)CN1C(=O)C(NC(=O)c2cc3ccccc3[nH]2)C(=O)N(c2ccccc2)c2ccccc21)c1ccccc1 (stereo unspecified) | 0.005 | 0.095 | 85 | 0.316 | 49 | 49 | 0.501 | 0.0158 | 73 | 20 | inactive | 0.3 | 56 |  |  |  | 
2 | CC(C)N(C(=O)CN1C(=O)C(NC(=O)Nc2cccc(C(=O)O)c2)C(=O)N(c2ccccc2)c2ccccc21)c1ccccc1 (stereo unspecified) | 0.0071 |  | 77 | 0.01 | 102 | 100 | 0.0398 | 0.126 | 73 |  |  | 0.055 |  | 58 | 87 | 95 | 0.06
